A number with no mark means an inactive call.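 The calls were made as follows: active = a fitted dose response curve plus choline uptake above 120% of control at 33.3 µM; inactive = the rest.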
The molecules below were run against High affinity choline transporter 1 (Homo sapiens) (UniProt Q9GZV3) (assay: CHT activators enhancing choline uptake, dose response, orthogonal assay for CHT activator project, cell-based, 3H-choline uptake, radioactive, HEK293 CHT LV-AA (AID 651748)). Conditions: HEK293 hCHT LV-AA cells; series mostly up to 33.3 µM; choline uptake, % of control: at the top concentration.
Procedure, shortened: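 material = HEK293 cells expressing human CHT trafficking mutant LV-AA | buffer or medium = HBSS with 20 mM HEPES, pH 7.4 | reagent = 50 nM choline, 10% 3H-labelled | timing = 15 min compound pre-incubation then 15 min choline uptake, both 37 °C | technique = tritium scintillation counting | controls = buffer 100%, HC-3 0%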

High affinity choline transporter 1 (Homo sapiens), sequence (Q9GZV3 whole entry, looked up): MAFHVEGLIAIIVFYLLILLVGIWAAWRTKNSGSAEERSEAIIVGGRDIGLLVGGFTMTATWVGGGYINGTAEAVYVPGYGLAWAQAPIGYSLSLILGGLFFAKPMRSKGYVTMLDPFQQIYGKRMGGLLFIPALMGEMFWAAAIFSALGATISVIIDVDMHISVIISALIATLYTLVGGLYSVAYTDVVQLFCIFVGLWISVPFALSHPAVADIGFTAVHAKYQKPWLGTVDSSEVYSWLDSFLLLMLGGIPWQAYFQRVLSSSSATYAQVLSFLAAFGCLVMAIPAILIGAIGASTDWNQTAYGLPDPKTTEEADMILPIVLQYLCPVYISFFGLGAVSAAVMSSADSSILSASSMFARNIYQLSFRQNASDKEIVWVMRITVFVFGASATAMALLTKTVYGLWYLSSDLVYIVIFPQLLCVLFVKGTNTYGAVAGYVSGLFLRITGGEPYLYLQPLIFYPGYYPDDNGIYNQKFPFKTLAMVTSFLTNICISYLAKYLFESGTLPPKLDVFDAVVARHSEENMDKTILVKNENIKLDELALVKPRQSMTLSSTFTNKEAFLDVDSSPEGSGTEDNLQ

SMILES	choline uptake, % of control [%]
O=C(c1cccc(C(F)(F)F)c1)C1CCCN(Cc2cccn2-c2ncccn2)C1 (centres undefined)	52.6
Cc1ccccc1NCc1nc2ccccc2n1CCOc1ccccc1	54.1
CC(C)CN1CCN(Cc2cccn2-c2ccc(Cl)cn2)CC1CCO (centres undefined)	57.3
COc1ccc(NCc2nc3ccccc3n2CCOc2ccccc2Cl)cc1	65.1
Brc1ccc(NCc2nc3ccccc3n2CCOc2ccccc2)cc1	81
COc1ccc(NCc2nc3ccccc3n2CCOc2ccccc2)cc1	78.9
Fc1ccc(NCc2nc3ccccc3n2CCOc2ccccc2)cc1	55.7
Cc1cccc(NCc2nc3ccccc3n2CCOc2ccccc2)c1	70.5
Clc1ccc(NCc2nc3ccccc3n2CCOc2ccccc2)cc1	47.9
COc1ccccc1NCc1nc2ccccc2n1CCOc1ccccc1	87.8
c1ccc(NCc2nc3ccccc3n2CCOc2ccccc2)cc1	67
Cc1ccc(NCc2nc3ccccc3n2CCOc2ccccc2)cc1	58.6
CCOc1ccc(NCc2nc3ccccc3n2CCOc2ccccc2)cc1	64.9
O=C1N(Cc2cccc(Cl)c2)C[C@@H]2C[C@@H](c3cccn3-c3ccccn3)N3CCC[C@@]123	60.9
